# From publication PMC5035790 (Annals of Oncology, 2016)
# Key:
# Type in all cases: in vivo, human
# [1] = Plasma pharmacokinetics of copanlisib; settings: human, plasma, intravenous
# plasma glucose = assay: Plasma glucose and insulin pharmacodynamics; settings: 33 of 51; blood glucose >200 mg/dl
# non-Hodgkin's lymphoma = assay: Tumor response by International Working Group response criteria for lymphoma; settings: follicular lymphoma (FL), six patients
# Method in brief: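 NHL expansion cohort (follicular lymphoma and DLBCL) received 0.8 mg/kg as a 1-h IV infusion on days 1, 8 and 15 of each 28-day cycle, continued until progression or unfavourable risk:benefit. Response was judged by investigator assessment using International Working Group lymphoma criteria.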
# advanced solid tumors = assay: Tumor response by investigator, modified RECIST version 1.1
# Method in brief: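 Solid-tumour patients (dose-escalation cohorts 0.1–1.2 mg/kg, expansion at 0.8 mg/kg) received a 1-h IV infusion on days 1, 8 and 15 of 28-day cycles until progression. Response was by investigator assessment using modified RECIST 1.1. PTEN loss by IHC was defined as 0% tumour cells staining, low as 1% to <5%, and positive as ≥5%.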
# [2] = Blood pressure monitoring after infusion
compound,measurement,setting,value
"COc1c(OCCCN2CCOCC2)ccc2c1N=C(NC(=O)c1cnc(N)nc1)N1CCN=C21 [copanlisib, Copanlisib]",Cmax,"[1]; 0.4 mg/kg, cycle 1 day 15, diabetic expansion, 0.4 mg/kg, n=6, geometric mean (%CV)",151 ng/mL
same,half-life,"[1]; 0.4 mg/kg, t1/2, cycle 1 day 1, cohort 3, 0.4 mg/kg, n=1",60.6 h
same,half-life,"[1]; 0.4 mg/kg, t1/2, cycle 1 day 1, diabetic expansion, 0.4 mg/kg, n=2, value (%)",34.4 h
same,Tmax,"[1]; 0.4 mg/kg, tmax, cycle 1 day 1, cohort 3, 0.4 mg/kg, n=2, range",0.5 to 1.1 h
same,Tmax,"[1]; 0.4 mg/kg, tmax, cycle 1 day 15, cohort 3, 0.4 mg/kg, n=2, range",0.5 to 1.1 h
same,Tmax,[1]; 0.8 mg/kg,1 h
same,concentration at 8 day of cycle 1,[1]; 0.8 mg/kg,4.92 ng/mL
same,AUC(0-t),"[1]; 0.8 mg/kg, AUC(0–25), cycle 1 day 1, MTD 0.8 mg/kg combined, n=41, geometric mean (%CV)",1590 ng·h/mL
same,AUC(0-t),"[1]; 0.8 mg/kg, AUC(0–25), cycle 1 day 1, NHL expansion, 0.8 mg/kg, n=9, geometric mean (%CV)",1350 ng·h/mL
same,AUC(0-t),"[1]; 0.8 mg/kg, AUC(0–25), cycle 1 day 1, cohort 4, 0.8 mg/kg, n=7, geometric mean (%CV)",1600 ng·h/mL
same,AUC(0-t),"[1]; 0.8 mg/kg, AUC(0–25), cycle 1 day 15, MTD 0.8 mg/kg combined, n=35, geometric mean (%CV)",1570 ng·h/mL
same,AUC(0-t),"[1]; 0.8 mg/kg, AUC(0–25), cycle 1 day 15, NHL expansion, 0.8 mg/kg, n=8, geometric mean (%CV)",1760 ng·h/mL
same,AUC(0-t),"[1]; 0.8 mg/kg, AUC(0–25), cycle 1 day 15, cohort 4, 0.8 mg/kg, n=6, geometric mean (%CV)",1480 ng·h/mL
same,AUC(0-t),"[1]; 0.8 mg/kg, AUC(0–tlast), cycle 1 day 1, MTD 0.8 mg/kg combined, n=41, geometric mean (%CV)",2880 ng·h/mL
same,AUC(0-t),"[1]; 0.8 mg/kg, AUC(0–tlast), cycle 1 day 1, NHL expansion, 0.8 mg/kg, n=9, geometric mean (%CV)",2710 ng·h/mL
same,AUC(0-t),"[1]; 0.8 mg/kg, AUC(0–tlast), cycle 1 day 1, cohort 4, 0.8 mg/kg, n=7, geometric mean (%CV)",2940 ng·h/mL
same,Cmax,"[1]; 0.8 mg/kg, cycle 1 day 1, MTD 0.8 mg/kg combined, n=41, geometric mean (%CV)",454 ng/mL
same,Cmax,"[1]; 0.8 mg/kg, cycle 1 day 1, cohort 4, 0.8 mg/kg, n=7, geometric mean (%CV)",293 ng/mL
same,Cmax,"[1]; 0.8 mg/kg, cycle 1 day 15, MTD 0.8 mg/kg combined, n=36, geometric mean (%CV)",463 ng/mL
same,Cmax,"[1]; 0.8 mg/kg, cycle 1 day 15, NHL expansion, 0.8 mg/kg, n=8, geometric mean (%CV)",507 ng/mL
same,Cmax,"[1]; 0.8 mg/kg, cycle 1 day 15, cohort 4, 0.8 mg/kg, n=6, geometric mean (%CV)",370 ng/mL
same,half-life,"[1]; 0.8 mg/kg, t1/2, cycle 1 day 1, MTD 0.8 mg/kg combined, n=28, value (%)",38.2 h
same,half-life,"[1]; 0.8 mg/kg, t1/2, cycle 1 day 1, NHL expansion, 0.8 mg/kg, n=8, value (%)",38.9 h
same,half-life,"[1]; 0.8 mg/kg, t1/2, cycle 1 day 1, cohort 4, 0.8 mg/kg, n=4, value (%)",42.3 h
same,half-life,"[1]; 0.8 mg/kg, t1/2, cycle 1 day 1, solid tumors expansion, 0.8 mg/kg, n=16, value (%)",36.9 h
same,half-life,"[1]; 0.8 mg/kg, terminal half-life, MTD 0.8 mg/kg, coefficient of variation 43%",38.2 h
same,Tmax,"[1]; 0.8 mg/kg, tmax, cycle 1 day 1, cohort 4, 0.8 mg/kg, n=7, value (range)",1.1 h
same,Tmax,"[1]; 0.8 mg/kg, tmax, cycle 1 day 15, NHL expansion, 0.8 mg/kg, n=8, value (range)",0.8 h
same,AUC(0-t),"[1]; 1.2 mg/kg, AUC(0–25), cycle 1 day 1, cohort 5, 1.2 mg/kg, n=2, range",2510 to 3820 ng·h/mL
same,AUC(0-t),"[1]; 1.2 mg/kg, AUC(0–tlast), cycle 1 day 1, cohort 5, 1.2 mg/kg, n=2, range",4090 to 5230 ng·h/mL
same,Cmax,"[1]; 1.2 mg/kg, cycle 1 day 1, cohort 5, 1.2 mg/kg, n=2, range",616 to 739 ng/mL
same,half-life,"[1]; 1.2 mg/kg, t1/2, cycle 1 day 1, cohort 5, 1.2 mg/kg, n=1",33 h
same,Tmax,"[1]; 1.2 mg/kg, tmax, cycle 1 day 1, cohort 5, 1.2 mg/kg, n=2, range",0.6 to 1.3 h
same,non-diabetic patients receiving at least 1 dose of short-acting insulin,plasma glucose,65%
same,response rate,non-Hodgkin's lymphoma,100%
same,tumor reduction,"advanced solid tumors; 1 patient with endometrial carcinoma, 0.4 mg/kg cohort, stable disease",> 25%
same,objective response or stable disease for >4 cycles,advanced solid tumors; 10 patients without complete PTEN loss,none
same,partial response (PR),"advanced solid tumors; 48 patients with solid tumors, 2 patients, 1 confirmed, 1 unconfirmed",4%
same,complete response (CR),"advanced solid tumors; 48 patients with solid tumors, one patient",2%
same,disease progression by clinical judgment,"advanced solid tumors; 48 patients with solid tumors, seven patients",15%
same,patients with stable disease ≥6 cycles,advanced solid tumors; of the 15 patients with stable disease,6 patients
same,cycles until CR,"advanced solid tumors; patient with endometrial carcinoma, PIK3CA and PTEN mutations, complete PTEN loss, 0.8 mg/kg",10 cycles
same,overall response rate,advanced solid tumors; patients with solid tumors,6%
same,"CR, PR, or stable disease lasting ≥6 cycles","advanced solid tumors; solid tumors at MTD with complete PTEN loss, 3 of 7",43%
same,"CR, PR, or stable disease","advanced solid tumors; solid tumors at MTD without PTEN loss, seven patients",none
same,time of peak of post-infusion increase in blood pressure,[2]; in vivo,1 to 2 h
same,time to resolution of post-infusion increase in blood pressure,[2]; post-infusion,≤ 24 h
